Reference: ChEMBL document CHEMBL1155099, “Natural products in parallel synthesis: triazole libraries of nonactic acid” (2008)
Calls of active or inactive are those of the source.

What was measured:
Format in all cases: functional, organism-based
Bacillus cereus = assay: Antibacterial activity against Bacillus cereus at 1 mM by almar blue dye reduction assay
How it was run: (§1)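 Single-point primary screen at 1 mM using Alamar Blue dye reduction as the growth read-out.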

Bacillus subtilis = assay: Antibacterial activity against Bacillus subtilis at 1 mM by almar blue dye reduction assay; how it was run: as §1
Escherichia coli = assay: Antibacterial activity against Escherichia coli at 1 mM by almar blue dye reduction assay; how it was run: as §1
Cryptococcus neoformans = assay: Antifungal activity against Cryptococcus neoformans at 1 mM by almar blue dye reduction assay; how it was run: as §1
Staphylococcus aureus = assay: Antibacterial activity against Staphylococcus aureus at 1 mM by almar blue dye reduction assay; how it was run: as §1
Pseudomonas aeruginosa = assay: Antibacterial activity against Pseudomonas aeruginosa at 1 mM by almar blue dye reduction assay; how it was run: as §1
Saccharomyces cerevisiae = assay: Antifungal activity against Saccharomyces cerevisiae at 1 mM by almar blue dye reduction assay; how it was run: as §1
Bacillus anthracis = assay: Antibacterial activity against Bacillus anthracis at 1mM by almar blue dye reduction assay
Candida albicans = assay: Antifungal activity against Candida albicans at 1 mM by almar blue dye reduction assay; how it was run: as §1

Measured: Activity

C[C@H](C[C@@H]1CC[C@H]([C@@H](C)C(=O)N2CCN(CC3CCCO3)CC2)O1)n1cc(C#CC2=CCCCC2)nn1 (some centres not stated)
inactive: all assays above

C[C@H](C[C@@H]1CC[C@H]([C@@H](C)C(=O)N(C)Cc2ccccc2)O1)n1cc(C#Cc2cccc3ccccc23)nn1
inactive: all assays above

Cc1cccc(NC(=O)OCC#Cc2cn([C@H](C)CC3CCC([C@@H](C)C(=O)N(C)Cc4ccccc4)O3)nn2)c1 (single isomer, unassigned)
inactive: all assays above

CCN(CC)C(=O)[C@H](C)[C@H]1CC[C@@H](C[C@@H](C)n2cc(C#CCOC)nn2)O1
inactive: all assays above

C[C@H](C[C@@H]1CC[C@H]([C@@H](C)C(=O)N(C)Cc2ccccc2)O1)n1cc(C#CCOc2ccc(C(F)(F)F)cc2)nn1
inactive: all assays above

CCC(=O)OCC#Cc1cn([C@H](C)CC2CCC([C@@H](C)C(=O)N(CC)CC)O2)nn1 (single isomer, unassigned)
inactive: all assays above

C[C@H](C[C@@H]1CC[C@H]([C@@H](C)C(=O)N(C)Cc2ccccc2)O1)n1cc(C#CCc2ccccc2)nn1
inactive: all assays above

C[C@H](CC1CCC([C@@H](C)C(=O)N2CCN(CC3CCCO3)CC2)O1)n1cc(C#CCOC(=O)OCc2ccccc2)nn1 (single isomer, unassigned)
inactive: all assays above

CC(C)NC(=O)[C@H](C)[C@H]1CC[C@@H](C[C@@H](C)n2cc(C#Cc3ccc(-c4ccccc4)cc3)nn2)O1
inactive: all assays above

COCCNCC#Cc1cn([C@H](C)C[C@@H]2CC[C@H]([C@@H](C)C(=O)N(C)Cc3ccccc3)O2)nn1
inactive: all assays above

CC(C)NC(=O)[C@H](C)[C@H]1CC[C@@H](C[C@@H](C)n2cc(C#CCN3CCN(c4ccccc4)CC3)nn2)O1
inactive: all assays above

CCCCN(CC#Cc1cn([C@H](C)C[C@@H]2CC[C@H]([C@@H](C)C(=O)N3CCCC3)O2)nn1)CCCC
inactive: all assays above

C[C@H](C[C@@H]1CC[C@H]([C@@H](C)C(=O)N2CCCC2)O1)n1cc(C#CC2=CCCCC2)nn1
inactive: all assays above

C[C@H](C[C@@H]1CC[C@H]([C@@H](C)C(=O)N2CCCC2)O1)n1cc(C#CCOc2ccc(Br)cc2)nn1
inactive: all assays above

CC(C)NC(=O)[C@H](C)[C@H]1CC[C@@H](C[C@@H](C)n2cc(C#CCCCC#N)nn2)O1
inactive: all assays above

CCOC(=O)C#Cc1cn([C@H](C)CC2CCC([C@@H](C)C(=O)N3CCCC3)O2)nn1 (single isomer, unassigned)
inactive: all assays above

C[C@H](C[C@@H]1CC[C@H]([C@@H](C)C(=O)N2CCN(CC3CCCO3)CC2)O1)n1cc(C#CCOc2ccccc2)nn1 (some centres not stated)
inactive: all assays above

CCC(=O)OCC#Cc1cn([C@H](C)CC2CCC([C@@H](C)C(=O)NC(C)C)O2)nn1 (single isomer, unassigned)
inactive: all assays above
